In ChEMBL document CHEMBL1141109, “Synthesis of an estrogen receptor beta-selective radioligand: 5-[18F]fluoro-(2R,3S)-2,3-bis(4-hydroxyphenyl)pentanenitrile and comparison of in vivo distribution with 16alpha-[18F]fluoro-17beta-estradiol” (J Med Chem, 2005) one finds Biodistribution and Ratio data, which are given here for two molecules.

Data set [1] in a line: Biodistribution of [18F]FES in beta estrogen receptor knock out mouse kidney after 30 min(n=2); mice in nonestrus stage. The data set is classed as ADME, organism-based. Particulars: in vivo, 0.5 h.
A short description of data set [2]: Biodistribution of [18F]FES in beta estrogen receptor knock out mouse brain after 30 min(n=2); mice in nonestrus stage. Type of data set: ADME, organism-based. Particulars: in vivo, 0.5 h.
Data set [3] is described as follows: Biodistribution of [18F]FES in beta estrogen receptor knock out mouse heart after 30 min(n=2); mice in nonestrus stage. The note with it: in vivo, 0.5 h. Type of data set: ADME, organism-based.
Data set [4] in a line: Biodistribution of [18F]FES in beta estrogen receptor knock out mouse muscle after 1 h; (n=3). The data set is classed as ADME, organism-based, Muscle tissue. Particulars: in vivo.
The nature of data set [5]: Biodistribution of [18F]FES in beta estrogen receptor knock out mouse kidney after 1 h; (n=3). The data set is classed as ADME, organism-based. The note with it: in vivo.
Data set [6] can be described thus: Biodistribution of [18F]FES in beta estrogen receptor knock out mouse kidney after 30 min; (n=3). Type of data set: ADME, organism-based. Particulars: in vivo, 0.5 h.
Data set [7] can be described thus: Biodistribution of [18F]FES in alpha estrogen receptor knock out mouse blood after 2 h; (n=3). Type of data set: ADME, organism-based. Particulars: in vivo. The gist of the method:
(§1)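 Female αERKO mice were rested 48 h after shipping and fed estrogen-free chow. They were staged by daily vaginal smears and studied in diestrus. Each received 13 µCi [18F]FES in 100 µL 10% ethanol/saline and was sacrificed at 30 min, 1 h or 2 h (n = 3 per time). Tissue uptake is given as %ID/g ± SD.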

Data set [8] can be described thus: Biodistribution of [18F]-FES in beta estrogen receptor knock out mouse bone after 30 min(n=2); mice in nonestrus stage. Type of data set: ADME, organism-based, Bone element. The note with it: in vivo, 0.5 h. Put shortly:
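Female βERKO mice on estrogen-free chow were staged by vaginal smear and used in a nonestrus (diestrus) stage. Each received 13 µCi [18F]FES in 100 µL 10% ethanol/saline and was sacrificed at 30 min (n = 2). Uptake is given as %ID/g ± SD.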

A short description of data set [9]: Biodistribution of [18F]FES in alpha estrogen receptor knock out mouse bone after 1 h; (n=3). Particulars: in vivo. The data set is classed as ADME, organism-based, Bone element. The gist of the method:
as §1

Data set [10] is described as follows: Biodistribution of [18F]FES in beta estrogen receptor knock out mouse blood after 30 min; (n=3). Type of data set: ADME, organism-based. The note with it: in vivo, 0.5 h.
A short description of data set [11]: Biodistribution of [18F]FES in beta estrogen receptor knock out mouse spleen after 2 h; (n=3). The data set is classed as ADME, organism-based. The note with it: in vivo.
Data set [12] can be described thus: Biodistribution of [18F]FES in beta estrogen receptor knock out mouse liver after 2 h; (n=3). The data set is classed as ADME, organism-based. The note with it: in vivo.
Data set [13] in a line: Biodistribution of [18F]-FES in alpha estrogen receptor knock out mouse kidney after 2 h; (n=3). The data set is classed as ADME, organism-based. The note with it: in vivo. The gist of the method: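 Female αERKO mice rested 48 h after shipping and fed estrogen-free chow. Estrous stage was checked by daily vaginal smears, and mice were used in diestrus. Each received 13 µCi [18F]FES in 100 µL 10% ethanol/saline. Animals were sacrificed at 30 min, 1 h or 2 h (n = 3 each). Tissue uptake is reported as %ID/g ± SD.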

The nature of data set [14]: Biodistribution of [18F]FEDPN in rat ovaries after 1 h block when given in tail vein; (n=5). The data set is classed as ADME, organism-based, Female gonad. Particulars: in vivo, iv. The gist of the method: (§2)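 Immature female Sprague–Dawley rats (<25 days old) under isoflurane/O2 got 20 µCi tracer in 150 µL 20% ethanol/saline by tail vein. […] Rats were killed at 30 min, 1 h or 2 h. Organs were blotted, weighed and gamma-counted against an injectate standard. Data are %ID/g ± SD, five rats per point.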

Data set [15] in a line: Biodistribution of [18F]FEDPN in beta estrogen receptor knock out mouse liver after 30 min; (n=3). The data set is classed as ADME, organism-based. The note with it: in vivo, 0.5 h. Put shortly: (§3)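 αERKO and βERKO mice, staged by daily vaginal smears and kept on estrogen-free chow, were studied in a nonestrous stage. Each mouse received 11 μCi of tracer in 130 μL of 10% ethanol/saline. Mice were killed at 30 min, 1 h or 2 h (n = 3 each). Organs were removed, blotted, weighed and gamma-counted against an injectate standard. Uptake is given as %ID/g ± SD.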

A short description of data set [16]: Biodistribution of [18F]FEDPN in beta estrogen receptor knock out mouse spleen after 1 h; (n=3). Particulars: in vivo. The data set is classed as ADME, organism-based. Put shortly: as §3
Data set [17] in a line: Biodistribution of [18F]-FEDPN in alpha estrogen receptor knock out mouse uterus after 1 h; (n=3). Type of data set: ADME, organism-based. Particulars: in vivo. The gist of the method:
(§4)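 ERKO female mice (αERKO or βERKO), rested 48 h after shipping, placed on estrogen-free chow, and staged by daily vaginal smears. Injected in a nonestrous stage with 11 µCi [18F]FEDPN in 130 µL of 10% ethanol/saline. Killed at 30 min, 1 h or 2 h. Organs counted and reported as %ID/g ± SD, three animals per point.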

A short description of data set [18]: Biodistribution of [18F]FEDPN in alpha estrogen receptor knock out mouse brain after 1 h; (n=3). Type of data set: ADME, organism-based. Particulars: in vivo. The gist of the method:
as §4

Data set [19] is described as follows: Biodistribution of [18F]FEDPN in beta estrogen receptor knock out mouse ovaries after 30 min; (n=3). The data set is classed as ADME, organism-based, Female gonad. The note with it: in vivo, 0.5 h. The gist of the method:
as §3

The nature of data set [20]: Biodistribution of [18F]FEDPN in rat uterus after 30 min when given in tail vein; (n=5). Type of data set: ADME, organism-based. Particulars: in vivo, iv, 0.5 h. The gist of the method: as §2
Data set [21] can be described thus: Biodistribution of [18F]FEDPN in alpha estrogen receptor knock out mouse blood after 2 h; (n=3). Type of data set: ADME, organism-based. Particulars: in vivo. The gist of the method: as §4
A short description of data set [22]: Biodistribution of [18F]-FEDPN in beta estrogen receptor knock out mouse thymus after 30 min; (n=3). The data set is classed as ADME, organism-based. Particulars: in vivo, 0.5 h. Put shortly: as §4
Data set [23] can be described thus: Biodistribution of [18F]FEDPN in alpha estrogen receptor knock out mouse heart after 1 h; (n=3). Type of data set: ADME, organism-based. The note with it: in vivo. Put shortly: as §4
The nature of data set [24]: Biodistribution of [18F]FEDPN in beta estrogen receptor knock out mouse uterus after 2 h; (n=3). Type of data set: ADME, organism-based. The note with it: in vivo. The gist of the method:
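αERKO and βERKO mice were fed estrogen-free chow and staged by daily vaginal smears. Mice in a nonestrous stage each received 11 µCi tracer in 130 µL 10% ethanol/saline. Organs were taken at 30 min, 1 h or 2 h and gamma-counted. Uptake is expressed as %ID/g ± SD, three animals per point.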

The nature of data set [25]: Biodistribution of [18F]FEDPN in alpha estrogen receptor knock out mouse fat after 2 h; (n=3). The data set is classed as ADME, organism-based, Adipose tissue. Particulars: in vivo. Put shortly:
as §4

The nature of data set [26]: Biodistribution of [18F]-FEDPN in rat fat after 30 min when given in tail vein; (n=5). Type of data set: ADME, organism-based, Adipose tissue. The note with it: in vivo, iv, 0.5 h. Put shortly:
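Immature female Sprague–Dawley rats (<25 days old) anesthetized with isoflurane/O2. Given 20 µCi tracer by tail vein in 150 µL of 20% ethanol/saline. […] Killed at 30 min, 1 h or 2 h. Blood and organs blotted, weighed and gamma-counted against a standard dilution of the injectate. Reported as %ID/g ± SD, n=5.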

A short description of data set [27]: Biodistribution of [18F]FEDPN in beta estrogen receptor knock out mouse kidney after 2 h; (n=3). The note with it: in vivo. Type of data set: ADME, organism-based. Put shortly:
as §3

A short description of data set [28]: Biodistribution of [18F]FEDPN in alpha estrogen receptor knock out mouse thymus after 2 h; (n=3). Type of data set: ADME, organism-based. Particulars: in vivo. The gist of the method:
as §3

For data set [29], the target named is Estrogen receptor (Mus musculus) (UniProt O08537+P19785). Kind of data set: Ratio of [18F]FEDPN uptake in uterus of ERbeta KO-mouse (diestrus) and ERalpha KO-mouse (nonestrus) after 30 min.
A short description of data set [30]: Biodistribution of [18F]FEDPN in beta estrogen receptor knock out mouse blood after 2 h; (n=3). The data set is classed as ADME, organism-based. The note with it: in vivo. Put shortly:
as §3

A short description of data set [31]: Biodistribution of [18F]FEDPN in alpha estrogen receptor knock out mouse lung after 30 min; (n=3). The data set is classed as ADME, organism-based. Particulars: in vivo, 0.5 h. The gist of the method: as §3
The nature of data set [32]: Biodistribution of [18F]FEDPN in beta estrogen receptor knock out mouse blood after 1 h; (n=3). Type of data set: ADME, organism-based. The note with it: in vivo. The gist of the method:
as §3

The structures appear in SMILES notation.

Estrogen receptor (Mus musculus), sequence (O08537 whole entry, looked up): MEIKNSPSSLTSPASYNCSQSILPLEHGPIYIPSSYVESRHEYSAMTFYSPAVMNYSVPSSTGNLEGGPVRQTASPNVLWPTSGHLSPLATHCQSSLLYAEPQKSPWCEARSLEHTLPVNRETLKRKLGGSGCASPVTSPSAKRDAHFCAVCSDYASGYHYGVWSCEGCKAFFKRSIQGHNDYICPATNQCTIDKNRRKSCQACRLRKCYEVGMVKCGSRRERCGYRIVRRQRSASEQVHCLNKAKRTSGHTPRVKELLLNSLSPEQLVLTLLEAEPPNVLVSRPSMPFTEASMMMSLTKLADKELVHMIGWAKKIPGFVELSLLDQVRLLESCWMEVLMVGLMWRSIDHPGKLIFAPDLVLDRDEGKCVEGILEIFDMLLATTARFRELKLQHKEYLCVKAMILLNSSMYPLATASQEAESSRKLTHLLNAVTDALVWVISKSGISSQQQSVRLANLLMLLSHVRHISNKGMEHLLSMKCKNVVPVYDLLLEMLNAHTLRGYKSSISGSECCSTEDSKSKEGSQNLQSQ
Estrogen receptor (Mus musculus), sequence (P19785 whole entry, looked up): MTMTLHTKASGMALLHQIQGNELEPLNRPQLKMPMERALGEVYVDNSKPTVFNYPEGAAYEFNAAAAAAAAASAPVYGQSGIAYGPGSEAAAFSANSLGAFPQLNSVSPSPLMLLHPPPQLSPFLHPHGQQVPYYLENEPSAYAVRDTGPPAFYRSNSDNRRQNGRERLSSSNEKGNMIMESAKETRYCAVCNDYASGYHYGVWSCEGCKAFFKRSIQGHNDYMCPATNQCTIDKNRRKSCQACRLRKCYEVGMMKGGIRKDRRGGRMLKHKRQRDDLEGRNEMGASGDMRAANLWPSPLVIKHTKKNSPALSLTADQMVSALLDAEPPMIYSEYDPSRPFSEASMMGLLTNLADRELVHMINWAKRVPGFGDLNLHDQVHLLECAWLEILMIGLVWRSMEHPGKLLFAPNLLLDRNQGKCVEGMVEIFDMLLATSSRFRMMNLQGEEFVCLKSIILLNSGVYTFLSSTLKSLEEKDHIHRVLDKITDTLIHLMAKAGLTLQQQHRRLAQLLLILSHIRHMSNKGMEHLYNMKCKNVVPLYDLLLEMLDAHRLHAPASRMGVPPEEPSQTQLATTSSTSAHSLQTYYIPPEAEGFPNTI

On to `C[C@]12CC[C@@H]3c4ccc(O)cc4CC[C@H]3[C@@H]1C[C@@H](F)[C@@H]2O` [FLUOROESTRADIOL], for which the Biodistribution in data set [1] was 4.44 %ID/g; in [2] it was 0.81 %ID/g; in data set [3], 0.95 %ID/g; in data set [4], 1.29 %ID/g; in [5] it was 2.14 %ID/g; in [6], 3.83 %ID/g. Moreover, the Biodistribution in [7] stood at 0.12 %ID/g; in data set [8] it was 1.26 %ID/g; in data set [9], 0.24 %ID/g; in [10], 0.67 %ID/g; in [11], 0.37 %ID/g; in data set [12], 4.54 %ID/g. Besides, the Biodistribution in data set [13] is on record as 0.72 %ID/g.
Consider `N#C[C@H](c1ccc(O)cc1)[C@@H](CCF)c1ccc(O)cc1`, for which the Biodistribution in data set [14] turned out to be 0.26 %ID/g; in [15], 4.55 %ID/g; in data set [16], 0.4 %ID/g; in data set [17] it was 0.37 %ID/g; in data set [18], 0.51 %ID/g; in [19], 1.4 %ID/g. For the same molecule, the Biodistribution in data set [20] was 0.95 %ID/g; in data set [21] it was 0.23 %ID/g; in data set [22] it was 1.2 %ID/g; in data set [23], 0.74 %ID/g; in data set [24] it was 0.31 %ID/g; in [25] it was 0.09 %ID/g. Moreover, the Biodistribution in [26] is given as 0.57 %ID/g; in data set [27], 1.39 %ID/g; in data set [28], 0.28 %ID/g; in [30], 0.18 %ID/g; in [31] it was 4.32 %ID/g; in data set [32], 1.12 %ID/g. Besides, in data set [29], the Ratio amounted to 1.67.
